For 4 molecules, Activity, IC50 and inhibition in vivo results are on record in ChEMBL document CHEMBL1154089, “Novel N-(3-carboxyl-9-benzyl-beta-carboline-1-yl)ethylamino acids: synthesis, anti-tumor evaluation, intercalating determination, 3D QSAR analysis and docking investigation” (Eur J Med Chem, 2009).

The structures appear in SMILES notation. The source made the active and inactive calls. The calls are words filed in the database; no cut-off is given here.

Data set [1] concerns Mus musculus. Put plainly: Toxicity in ICR mouse assessed as jumping at > 500 mg/kg, ip after 7 days. The arrangement: dose 500 mg/kg, route intraperitoneal. It counts as organism-based. To be noted: in vivo, 168 h. In a few lines: (§1)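 Mice fasted overnight with free access to water, then given a single i.p. injection of 150, 300 or 500 mg/kg in 0.2 ml of 0.9% saline. Groups of 12 (six male, six female). Animals were watched continuously for up to 7 days for abnormal behaviour (tremor, twitch, jumping, tetanus, supination) or death. They were sacrificed on day 7, and heart, liver and kidneys were checked macroscopically. LD50 was estimated graphically.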

The test system of data set [2] is Mus musculus. Put plainly: Toxicity in ICR mouse assessed as liver necropsy at > 500 mg/kg, ip after 7 days. Format: organism-based. The arrangement: dose 500 mg/kg, route intraperitoneal. To be noted: in vivo, 168 h. In a few lines:
as §1

Data set [3] can be described thus: Cytotoxicity against human MES-SA cells after 48 hrs by MTT assay. It counts as functional, cell-based. In a few lines: (§2)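 Cells grown in DMEM or RPMI-1640 with 10% FBS plus penicillin/streptomycin. Seeded at 5 × 10^4 cells/ml and given 4 h at 37 °C in 5% CO2 before the medium was replaced with compound (0.1–400 µM, DMSO vehicle; vehicle control 1% DMSO). After 48 h, MTT added (final 0.5 mg/ml) for 4 h. Formazan dissolved in DMSO and read at 570 nm. IC50 is the concentration giving 50% growth inhibition.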

The test system of data set [4] is Mus musculus. Put plainly: Toxicity in ICR mouse assessed as death at > 500 mg/kg, ip after 7 days. Format: organism-based. The arrangement: dose 500 mg/kg, route intraperitoneal. As to conditions: in vivo, 168 h. In a few lines:
as §1

Data set [5] concerns Mus musculus. Put plainly: Toxicity in ICR mouse assessed as tremor at > 500 mg/kg, ip after 7 days. As to conditions: in vivo, 168 h. The arrangement: dose 500 mg/kg, route intraperitoneal. Format: organism-based. In a few lines: as §1
Data set [6] concerns Mus musculus. Put plainly: Toxicity in ICR mouse assessed as kidneys necropsy at > 500 mg/kg, ip after 7 days. The arrangement: dose 500 mg/kg, route intraperitoneal. As to conditions: in vivo, 168 h. Format: organism-based, Kidney. In a few lines: as §1
Data set [7] has as its system Mus musculus. Put plainly: Toxicity in ICR mouse assessed as supination at > 500 mg/kg, ip after 7 days. Format: organism-based. Set-up: dose 500 mg/kg, route intraperitoneal. As to conditions: in vivo, 168 h. In a few lines: as §1
Data set [8] relates to Mus musculus. Put plainly: Toxicity in ICR mouse assessed as tetanus at > 500 mg/kg, ip after 7 days. Format: organism-based. The arrangement: dose 500 mg/kg, route intraperitoneal. To be noted: in vivo, 168 h. In a few lines:
as §1

The test system of data set [9] is HepG2. Put plainly: Cytotoxicity against human HepG2 cells after 48 hrs by MTT assay. Format: functional, cell-based. As to conditions: HepG2, 48 h. In a few lines: as §2
Data set [10] concerns HeLa. Put plainly: Cytotoxicity against human HeLa cells after 48 hrs by MTT assay. Format: functional, cell-based. In a few lines:
as §2

Data set [11] deals with CCRF S-180. Put plainly: Antitumor activity against mouse S180 cells xenografted in ICR mouse assessed as decrease in tumor weight at 89 umol/kg, ip administered 24 hrs after tumor implantation once daily for 7 consecutive days measured after 24 hrs last post dose. Format: functional. In a few lines:
(§3)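 Male ICR mice, 10–12 weeks old. Solid tumors from 1 × 10^7 viable S180 ascites cells in 0.2 ml 0.9% saline, injected s.c. at the right armpit. Random allocation at 24 h, 12 per group. Dosed i.p. daily in 0.2 ml 0.9% saline for 7 days. Saline-only negative control; cytarabine 89 µmol/kg positive control. Tumors excised and weighed 24 h after the last dose. ANOVA used for statistics.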

Data set [12] deals with Mus musculus. Put plainly: Toxicity in mouse S180 cells xenografted in ICR mouse assessed as increase in body weight at 89 umol/kg, ip administered 24 hrs after tumor implantation once daily for 7 consecutive days measured after 24 hrs last post dose. To be noted: in vivo. Format: organism-based, CCRF S-180. In a few lines: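 S180-bearing male ICR mice, n = 12 per group, given 89 µmol/kg i.p. daily in 0.2 ml 0.9% saline for 7 days, starting 24 h after s.c. implantation. Animals weighed daily. Result expressed as body-weight increase from the start of treatment, in g, mean ± SD.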

Data set [13] deals with Mus musculus. Put plainly: Toxicity in ICR mouse assessed as heart necropsy at > 500 mg/kg, ip after 7 days. Format: organism-based. Set-up: dose 500 mg/kg, route intraperitoneal. As to conditions: in vivo, 168 h. In a few lines:
as §1

Data set [14] relates to Mus musculus. Put plainly: Toxicity in ICR mouse assessed as twitch at > 500 mg/kg, ip after 7 days. Format: organism-based. The arrangement: dose 500 mg/kg, route intraperitoneal. As to conditions: in vivo, 168 h. In a few lines: as §1
A short description of data set [15]: Cytotoxicity against human H1299 cells after 48 hrs by MTT assay. Format: functional, cell-based. To be noted: NCI-H1299, 48 h. In a few lines:
as §2

Data set [16] concerns CCRF S-180. Put plainly: Antitumor activity against mouse S180 cells xenografted in ICR mouse assessed as inhibition of tumor growth at 89 umol/kg, ip administered 24 hrs after tumor implantation once daily for 7 consecutive days measured after 24 hrs last post dose. Format: functional. To be noted: CCRF S-180, ip. In a few lines: (§4)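 S180 solid tumors in male ICR mice (10–12 weeks), 1 × 10^7 cells s.c. at the right armpit. Mice randomized at 24 h, n = 12 per group, and dosed i.p. daily in 0.2 ml 0.9% saline for 7 days. Tumors weighed 24 h after the final dose. Inhibition (%) = [(A − B)/A] × 100, where A is the mean tumor weight of saline controls and B is the mean of the treated group.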

The test system of data set [17] is Mus musculus. Put plainly: Toxicity in mouse S180 cells xenografted in ICR mouse assessed as spleen index at 89 umol/kg, ip administered 24 hrs after tumor implantation once daily for 7 consecutive days measured after 24 hrs last post dose. It counts as organism-based, CCRF S-180. To be noted: in vivo. In a few lines: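 S180-bearing male ICR mice (n = 12) received 89 µmol/kg i.p. daily in 0.2 ml saline for 7 days. Killed under ether 24 h after the last dose; spleens excised and weighed. Spleen index given as mean ± SD, […] body weight.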

Data set [18] relates to HL-60. Put plainly: Cytotoxicity against human HL60 cells after 48 hrs by MTT assay. It counts as functional, cell-based. As to conditions: HL-60, 48 h. In a few lines:
as §2

The test system of data set [19] is CCRF S-180. Put plainly: Antitumor activity against mouse S180 cells xenografted in ICR mouse assessed as inhibition of tumor growth at > 89 umol/kg, ip administered 24 hrs after tumor implantation once daily for 7 consecutive days measured after 24 hrs last post dose. It counts as functional, organism-based.
The subject of data set [20] is CCRF S-180. Put plainly: Antitumor activity against mouse S180 cells xenografted in ICR mouse assessed as inhibition of tumor growth at 0.0089 umol/kg, ip administered 24 hrs after tumor implantation once daily for 7 consecutive days measured after 24 hrs last post dose. As to conditions: CCRF S-180, ip. Format: functional. In a few lines: as §4
Data set [21] relates to CCRF S-180. Put plainly: Antitumor activity against mouse S180 cells xenografted in ICR mouse assessed as decrease in tumor weight at 0.0089 umol/kg, ip administered 24 hrs after tumor implantation once daily for 7 consecutive days measured after 24 hrs last post dose. It counts as functional. In a few lines: as §3
Data set [22] has as its system CCRF S-180. Put plainly: Antitumor activity against mouse S180 cells xenografted in ICR mouse assessed as inhibition of tumor growth at 0.89 umol/kg, ip administered 24 hrs after tumor implantation once daily for 7 consecutive days measured after 24 hrs last post dose. As to conditions: CCRF S-180, ip. Format: functional. In a few lines: as §4
Data set [23] relates to CCRF S-180. Put plainly: Antitumor activity against mouse S180 cells xenografted in ICR mouse assessed as decrease in tumor weight at 0.89 umol/kg, ip administered 24 hrs after tumor implantation once daily for 7 consecutive days measured after 24 hrs last post dose. It counts as functional. In a few lines:
as §3

Consider `O=C(O)CNCCc1nc(C(=O)O)cc2c3ccccc3n(Cc3ccccc3)c12`, for which the Activity entry in data set [1], in data set [2], in [4], in data set [5], in [6] and in data set [7] was “Non-toxic” each time. For the same molecule, the Activity result in data set [8] is “Non-toxic”; in [11] it was 1.47 g; in [12] it was 11.34 g; in [13], “Non-toxic”; in data set [14], “Non-toxic”; in data set [17], 13.1 mg/g. Besides, the IC50 was 178 µM in data set [3]; greater than 400 µM in data set [9]; greater than 400 µM in data set [10]; 75.6 µM in [15]; greater than 400 µM in data set [18]. For the same molecule, the inhibition in vivo at 89 µmol/kg in [16] came out at 11%.

With `C[C@H](NCCc1nc(C(=O)O)cc2c3ccccc3n(Cc3ccccc3)c12)C(=O)O`, the Activity result was “Non-toxic” in data set [1]; “Non-toxic” in data set [2]; “Non-toxic” in [4]; “Non-toxic” in data set [5]; “Non-toxic” in [6]; 1.64 g in [21]. The Activity result was “Non-toxic” in data set [7]; “Non-toxic” in [8]; 0.74 g in data set [11]; 12.92 g in data set [12]; “Non-toxic” in [13]; “Non-toxic” in [14]. Also, the Activity in data set [17] amounted to 13.3 mg/g; in data set [23], 1.22 g. Also, the half-maximal inhibitory concentration (IC50) in data set [3] was 120 µM; in data set [9], 242 µM; in data set [10], 122 µM; in data set [15] it was 81.8 µM; in data set [18], 28.1 µM. In addition, in data set [19], the outcome was Active. In data set [20], the inhibition in vivo at 0.0089 µmol/kg amounted to 1.5%. For the same molecule, in data set [22], the inhibition in vivo at 0.89 µmol/kg stood at 25.6%. In addition, in data set [16], the inhibition in vivo at 89 µmol/kg amounted to 55.2%.

As to `O=C(O)c1cc2c3ccccc3n(Cc3ccccc3)c2c(CCN[C@@H](Cc2ccccc2)C(=O)O)n1`, the Activity entry in [1], in data set [2], in [4], in [5], in [6] and in data set [7] was “Non-toxic” in each case. In addition, the Activity result in [8] was “Non-toxic”; in [11], 1.56 g; in data set [12], 9.74 g; in data set [13] it was “Non-toxic”; in [14], “Non-toxic”; in data set [17], 14.4 mg/g. Further, the IC50 in [3] turned out to be 11 µM; in [9] it was 114 µM; in data set [10], 51.7 µM; in data set [15], 59.3 µM; in [18] it was 31.8 µM. The inhibition in vivo at 89 µmol/kg in data set [16] is 5.2%.

For the molecule `O=C(O)c1cc2c3ccccc3n(Cc3ccccc3)c2c(CCN[C@@H](Cc2ccc(O)cc2)C(=O)O)n1`, the Activity result in data set [1], in data set [2], in data set [4], in data set [5], in [6] and in data set [7] was “Non-toxic” in each case. The Activity result is “Non-toxic” in data set [8]; 0.85 g in data set [11]; 13.62 g in [12]; “Non-toxic” in data set [13]; “Non-toxic” in [14]; 13.6 mg/g in data set [17]. The IC50 in [3] came out at 59.3 µM; in data set [9] it was 127 µM; in data set [10], 209 µM; in data set [15] it was 72.5 µM; in data set [18], 24 µM. The inhibition in vivo at 89 µmol/kg in data set [16] was 48.6%.
